Bioassay records (PubChem BioAssay)
INS-1E rescue: protection of INS-1E cells from cytokine death, primary screen, ATP luminescence, single point | INS-1E cytokine-induced death, 48 h; normalised: neutral wells 0, positive control 100 | protection from cytokine-induced ATP loss, % at 10 µM | hit rate 0.1% among 20,000 | AID 488910, 2010;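 active = mean replicate protection from cytokine-induced ATP loss at least 50% and at least 75% of replicates each reaching 50%; inconclusive = meets only one of the two criteria, mean or replicate share; inactive = fails both the mean and replicate share criteria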
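Test system: INS-1E rat cells | Quantity: 8000 cells per well | Medium: Phenol-red-free RPMI with 5% fetal bovine serum | Reagent: Cytokine cocktail of IFN-γ, TNF-α and IL-1β | Doses: One compound concentration, pin transfer | Timing: 48 h co-treatment, 10 min post-lysis read | Technique: Luminescent ATP assay (CellTiter-Glo)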
T cruzi intra: inhibitors of intracellular Trypanosoma cruzi, primary screen, cell-based, plate reader, single point, set 2 | intracellular Trypanosoma cruzi in host cells | activity score (inhibition), % at 5.01 µM | hit rate 4.9% among 22,000 | AID 651903, 2012; in the data active = activity score above about 55%; inconclusive = no clear call, values can overlap the other calls;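 also: parasites and compound incubated about four days before reading; 0% = median of neutral control wells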
A1 apoptosis 2: A1 inhibitors via caspase activation, primary screen, cell-based, luminescence, HTS, two replicates | 24,000 tested, under 10 active | MEF A1-2A-BIM cells, caspase-Glo luminescence, 3 h; percent of clofoctol response, DMSO zero | caspase activation, % (no concentration beside the values); in the data active = caspase activation above about 5.9%; inconclusive = no clear call, values can overlap the other calls; inactive = below about 2.2%
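Material: mouse embryonic fibroblasts co-expressing A1 and BIM (A1-2A-BIM), primed for A1 dependence / Quantity: 2500 cells/well / Buffer or medium: RPMI-1640 growth medium with 10% FBS / Doses: 50 nL compound per well, pinned / Schedule: 3 h compound exposure at 37 °C / Signal: Caspase-Glo luminescence (DEVD substrate) / Measure: Caspase-3/7 activation, seen as rise in luminescence signal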
* hit, by the source's call; ? = inconclusive; . = no result shown. This is one part of a sample in which hits are shown more often than they occur.

SMILES	INS-1E rescue	T cruzi intra	A1 apoptosis 2
C[C@@H]1CN([C@H](C)CO)C(=O)Cc2cc(NS(=O)(=O)c3ccc(F)cc3)ccc2O[C@@H]1CN(C)C(=O)Nc1ccc(C(F)(F)F)cc1	-16	11	1
C[C@@H]1CN([C@@H](C)CO)C(=O)c2cc(NC(=O)Nc3ccc(F)cc3)ccc2O[C@@H](C)CCCCO[C@H]1CN(C)CC1CC1	.	.	1
Cc1noc(C)c1NC(=O)N(C)C[C@@H]1OCCCC[C@H](C)Oc2ccc(NC(=O)NC3CCCCC3)cc2C(=O)N([C@@H](C)CO)C[C@H]1C	.	.	0
C[C@@H]1CN([C@@H](C)CO)C(=O)c2cccc(NC(=O)Nc3ccc(F)cc3)c2O[C@H]1CN(C)Cc1ccc(C(=O)Nc2ccccc2N)cc1	2	73*	.
C[C@@H]1CN([C@H](C)CO)C(=O)c2cc(NS(=O)(=O)c3ccc(F)cc3)ccc2O[C@@H]1CN(C)Cc1ccc(C(F)(F)F)cc1	-6	24	.
COc1ccc(S(=O)(=O)Nc2ccc3c(c2)CC(=O)N([C@H](C)CO)C[C@H](C)[C@@H](CN(C)Cc2ccc(-c4ccccc4)cc2)O3)cc1	.	.	-1
C[C@H](CO)N1C[C@H](C)[C@@H](CN(C)Cc2ccc(-c3ccccc3)cc2)Oc2ccc(NC(=O)NC3CCCCC3)cc2CC1=O	.	.	-1
C[C@H]1CN([C@@H](C)CO)C(=O)Cc2cc(NC(=O)Nc3ccc4c(c3)OCO4)ccc2O[C@@H]1CN(C)Cc1ccc(C(=O)Nc2ccccc2N)cc1	-10	56*	0
O=C(N1CCOCC1)[C@]1(CCS(=O)(=O)c2ccccc2)N=C(c2ccc(OCCCO)cc2)O[C@@H]1c1ccccc1	.	.	1
C[C@H]1CN([C@@H](C)CO)C(=O)c2cccc(NC(=O)c3ccncc3)c2O[C@H]1CN(C)C(=O)NC1CCCCC1	1	71*	2
COc1ccc(S(=O)(=O)Nc2ccc3c(c2)CC(=O)N([C@H](C)CO)C[C@H](C)[C@@H](CN(C)S(=O)(=O)c2cccs2)O3)cc1	.	.	0
C[C@@H]1CN([C@H](C)CO)C(=O)CCCn2nncc2CO[C@H]1CN(C)C(=O)Nc1cccc(Oc2ccccn2)c1	.	-15	2
C[C@@H]1CN([C@@H](C)CO)C(=O)c2cccc(NC(=O)c3nc4ccccc4s3)c2O[C@@H]1CN(C)Cc1ccccc1	-49	36	.
COc1ccc(S(=O)(=O)Nc2ccc3c(c2)CC(=O)N([C@@H](C)CO)C[C@@H](C)[C@@H](CN(C)Cc2ccc(Cl)c(Cl)c2)O3)cc1	-39	63*	.
C[C@@H]1CN([C@@H](C)CO)C(=O)c2cc(NS(=O)(=O)c3cccs3)ccc2O[C@H]1CN(C)C(=O)Nc1cccc2ccccc12	4	-26	.
C[C@H](CO)N1C[C@H](C)[C@H](CN(C)Cc2ccc(Cl)c(Cl)c2)Oc2c(NC(=O)Nc3ccc(C(F)(F)F)cc3)cccc2C1=O	-43	63*	0
C[C@@H]1CN([C@@H](C)CO)C(=O)c2cccc(NC(=O)Nc3ccc(C(F)(F)F)cc3)c2O[C@H]1CN(C)S(=O)(=O)c1cccs1	-20	79*	0
C[C@@H]1CN([C@@H](C)CO)C(=O)c2cc(NS(C)(=O)=O)ccc2O[C@@H](C)CCCCO[C@@H]1CN(C)S(=O)(=O)c1ccc(Cl)cc1	.	.	-1
COc1cccc(S(=O)(=O)N(C)C[C@@H]2Oc3ncc(-c4ccccc4)cc3C(=O)N([C@H](C)CO)C[C@@H]2C)c1	0	31	.
C[C@@H]1CN([C@H](C)CO)C(=O)Cc2cc(NS(=O)(=O)c3cccs3)ccc2O[C@@H]1CN(C)Cc1ccc(-c2ccccc2)cc1	-14	44	.
COc1ccc(CN(C)C[C@H]2Oc3ccc(NC(=O)C4CCCCC4)cc3C(=O)N([C@@H](C)CO)C[C@H]2C)cc1	-2	0	.
C[C@H]1CN([C@@H](C)CO)C(=O)c2cccc(NC(=O)Nc3cccc4ccccc34)c2O[C@H]1CN(C)Cc1ccc(C(=O)Nc2ccccc2N)cc1	-10	68*	1
C[C@H](CO)N1C[C@H](C)[C@H](CN(C)C(=O)Nc2cccc3ccccc23)Oc2ncc(-c3cccc(C(F)(F)F)c3)cc2C1=O	.	62*	.
C[C@H](CO)N1C[C@H](C)[C@@H](CN(C)CC2CCCCC2)Oc2ccc(NS(=O)(=O)c3cccs3)cc2C1=O	5	-10	0
C[C@@H]1CN([C@H](C)CO)C(=O)c2cccc(NS(=O)(=O)c3ccc(F)cc3)c2O[C@@H]1CN(C)Cc1ccc(C(=O)Nc2ccccc2N)cc1	27	60*	-1
SMILES	INS-1E rescue	T cruzi intra	A1 apoptosis 2
Cc1ccc(S(=O)(=O)Nc2cccc3c2O[C@H](CN(C)Cc2ccc(C(=O)Nc4ccccc4N)cc2)[C@@H](C)CN([C@H](C)CO)C3=O)cc1	.	.	2
COc1ccc(S(=O)(=O)N(C)C[C@@H]2Oc3ccc(NC(=O)Nc4cccc5ccccc45)cc3CC(=O)N([C@@H](C)CO)C[C@H]2C)cc1	.	.	1
C[C@@H]1CN([C@@H](C)CO)C(=O)c2cccc(NC(=O)CCCCCC(=O)Nc3ccccc3N)c2O[C@@H]1CN(C)Cc1ccccc1	24	19	.
C[C@@H]1CN([C@@H](C)CO)C(=O)Cc2cc(NS(=O)(=O)c3ccc(Cl)cc3)ccc2O[C@H]1CN(C)Cc1ccc2c(c1)OCO2	.	.	-1
CNC[C@H]1Oc2ccc(NC(=O)C3CC3)cc2C(=O)N([C@H](C)CO)C[C@@H]1C	5	5	1
C[C@H](CO)N1C[C@H](C)[C@H](CN(C)C(=O)Nc2ccc(C(F)(F)F)cc2)Oc2ccc(NC(=O)Nc3ccc(C(F)(F)F)cc3)cc2C1=O	-20	74*	.
C[C@@H]1CCCCO[C@@H](CN(C)C(=O)Nc2ccc(C(F)(F)F)cc2)[C@@H](C)CN([C@H](C)CO)C(=O)c2cc(NC(=O)Nc3ccc4c(c3)OCO4)ccc2O1	4	67*	1
C[C@@H]1CN([C@@H](C)CO)C(=O)Cc2cc(NC(=O)Nc3ccc4c(c3)OCO4)ccc2O[C@H]1CN(C)Cc1ccc2c(c1)OCO2	.	.	1
C[C@H](CO)N1C[C@H](C)[C@@H](CN(C)Cc2ccc(Oc3ccccc3)cc2)Oc2c(cccc2N(C)C)C1=O	-17	22	-1
C[C@@H]1CN([C@@H](C)CO)C(=O)c2cccc(NC(=O)Nc3ccc(F)cc3)c2O[C@@H]1CN(C)Cc1ccc(C(=O)Nc2ccccc2N)cc1	19	70*	-4
Cc1ccc(S(=O)(=O)N2CCC[C@H]2Cn2cc(CN3C(=O)COC[C@H]3c3ccccc3)nn2)cc1	.	.	0
C[C@@H]1CN([C@H](C)CO)C(=O)c2cccc(NC(=O)C3CCCCC3)c2O[C@@H]1CN(C)Cc1ccc(C(=O)Nc2ccccc2N)cc1	.	.	-1
COc1ccc(NC(=O)N(C)C[C@H]2OCCCC[C@H](C)Oc3ccc(NS(=O)(=O)c4ccc(OC)cc4)cc3C(=O)N([C@@H](C)CO)C[C@@H]2C)cc1	.	.	-1
